This note sets out measurements from ChEMBL document CHEMBL1125281, “Identification and synthesis of a receptor binding site of human anaphylatoxin C5a” (J Med Chem, 1991).

For experiment [1], the target named is T1, C5a anaphylatoxin chemotactic receptor 1 (Homo sapiens, UniProt P21730).
T1 sequence (P21730 whole entry): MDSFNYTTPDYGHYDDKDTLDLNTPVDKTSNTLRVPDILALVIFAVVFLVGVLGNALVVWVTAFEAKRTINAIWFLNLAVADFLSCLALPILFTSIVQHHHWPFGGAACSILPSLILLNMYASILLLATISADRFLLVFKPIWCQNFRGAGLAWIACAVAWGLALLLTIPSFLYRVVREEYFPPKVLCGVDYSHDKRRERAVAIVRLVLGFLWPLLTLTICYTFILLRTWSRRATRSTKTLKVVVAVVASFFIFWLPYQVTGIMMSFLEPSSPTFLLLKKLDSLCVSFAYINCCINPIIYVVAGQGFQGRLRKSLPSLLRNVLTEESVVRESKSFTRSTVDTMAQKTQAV
The experiment is described as follows: Inhibition of [125I]C5a binding to anaphylatoxin chemotactic receptor of PMNL membranes.

The target of experiment [2] is T1, C5a anaphylatoxin chemotactic receptor 1. The experiment is described as follows: Inhibition of [125I]C5a binding to anaphylatoxin chemotactic receptor of PMNL cells. It is filed as cell-based. The method, boiled down: (§1)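 Intact human PMNL isolated from peripheral blood by one-step density centrifugation. Cells incubated 20 min at 23 °C with [125I]C5a (1 × 10⁻⁹ M), test peptide and protease inhibitors. Cells separated from free ligand by centrifugation through silicone oil at 10000g; pellet γ counts read.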

Experiment [3] shares this target. The experiment is described as follows: Inhibition of [125I]C5a binding to C5a anaphylatoxin chemotactic receptor in PMNL intact cells; inactive. It is filed as cell-based. The method, boiled down: as §1

The structures appear in SMILES notation. Where a SMILES comes first, the peptide text is derived from it. Bridges are numbered along the chain shown (N, C = ends). The star is where a group is joined. Acm = CC(=O)NC*

As for `CC(C)[C@H](NC(=O)[C@H](C)NC(=O)[C@H](C)NC(=O)CNC(=O)[C@H](CC(=O)O)NC(=O)[C@H](Cc1ccc(O)cc1)NC(=O)[C@H](C)NC(=O)[C@H](C)NC(=O)[C@H](CCCCN)NC(=O)[C@H](CCCCN)NC(=O)[C@@H](NC(=O)[C@@H](NC(=O)[C@H](CO)NC(=O)[C@@H](N)Cc1c[nH]cn1)C(C)C)C(C)C)C(=O)N[C@@H](CC(N)=O)C(=O)N[C@@H](CC(N)=O)C(=O)N[C@@H](CC(=O)O)C(=O)N[C@@H](CCC(=O)O)C(=O)O` (H-HSVVKKAAYDGAAVNNDE-OH), the Ki entry in experiment [1] and in experiment [2] was “Not Active” in each case.
Take `CC(=O)N[C@@H](C)C(=O)N[C@@H](C)C(=O)N[C@@H](CCCCN)C(=O)N[C@@H](Cc1ccc(O)cc1)C(=O)N[C@@H](CCCCN)C(=O)N[C@@H](Cc1c[nH]cn1)C(=O)N[C@@H](CO)C(=O)N[C@H](C(=O)N[C@H](C(=O)N[C@@H](CCCCN)C(=O)N[C@@H](CCCCN)C(=O)O)C(C)C)C(C)C` (Ac-AAKYKHSVVKK-OH): the Ki entry in experiment [1] and in experiment [2] was “Not Active” each time.
Take `CC[C@H](C)[C@H](NC(=O)[C@H](CCC(=O)O)NC(=O)[C@H](CCC(=O)O)NC(=O)[C@@H](NC(=O)[C@H](CCCCN)NC(=O)[C@H](CCCCN)NC(=O)[C@H](CCC(N)=O)NC(=O)[C@H](CC(C)C)NC(=O)[C@@H](N)[C@@H](C)O)[C@@H](C)CC)C(=O)N[C@@H](C)C(=O)N[C@@H](C)C(=O)N[C@@H](CCCCN)C(=O)N[C@@H](Cc1ccc(O)cc1)C(=O)N[C@@H](CCCCN)C(=O)O` (H-TLQKKIEEIAAKYK-OH): the Ki entry in experiment [1] and in experiment [2] was “Not Active” throughout.
Take `CC[C@H](C)[C@H](NC(=O)[C@H](CC(N)=O)NC(=O)[C@H](C)NC(=O)[C@H](CCCN=C(N)N)NC(=O)[C@H](CC(C)C)NC(=O)[C@H](CCC(N)=O)NC(=O)[C@@H](N)CO)C(=O)N[C@@H](CO)C(=O)N[C@@H](Cc1c[nH]cn1)C(=O)N[C@@H](CCCCN)C(=O)N[C@@H](CC(=O)O)C(=O)N[C@@H](CCSC)C(=O)N[C@@H](CCC(N)=O)C(=O)N[C@@H](CC(C)C)C(=O)NCC(=O)N[C@@H](CCCN=C(N)N)C(=O)O` (H-SQLRANISHKDMQLGR-OH): the Ki entry in experiment [2] is recorded as “Not Active”.
In the case of `CC(=O)NCSC[C@H](NC(=O)[C@H](C)NC(=O)[C@H](CCCCN)NC(=O)[C@H](CCCCN)NC(=O)[C@@H](NC(=O)[C@@H](NC(=O)[C@@H](N)CO)C(C)C)C(C)C)C(=O)N[C@@H](Cc1ccc(O)cc1)C(=O)N[C@@H](CC(=O)O)C(=O)NCC(=O)N[C@@H](C)C(=O)O` (H-SVVKKAC(Acm)YDGA-OH), the Ki result in experiment [1] and in experiment [2] was “Not Active” each time.
For `CC[C@H](C)[C@@H]1NC(=O)[C@H](CCC(=O)O)NC(=O)[C@H](CCC(=O)O)NC(=O)[C@@H](NC(=O)[C@H](CCCCN)NC(=O)[C@H](CCCCN)NC(=O)[C@H](CCC(N)=O)NC(=O)[C@H](CC(C)C)NC(=O)[C@@H](N)[C@@H](C)O)CSSC[C@@H](C(=O)N[C@@H](Cc2ccc(O)cc2)C(=O)N[C@@H](CC(=O)O)C(=O)NCC(=O)N[C@@H](C)C(=O)O)NC(=O)[C@H](C)NC(=O)[C@H](CCCCN)NC(=O)[C@H](CCCCN)NC(=O)[C@H](C(C)C)NC(=O)[C@H](C(C)C)NC(=O)[C@H](CO)NC(=O)[C@H](Cc2c[nH]cn2)NC(=O)[C@H](CCCCN)NC(=O)[C@H](Cc2ccc(O)cc2)NC(=O)[C@H](CCCCN)NC(=O)[C@H](C)NC(=O)[C@H](C)NC1=O` (H-TLQKKCEEIAAKYKHSVVKKACYDGA-OH; disulfide 6-22), the Ki entry in experiment [1] and in experiment [2] was “Not Active” in each case.
Consider `CC(C)C[C@H](NC(=O)[C@H](CCC(N)=O)NC(=O)[C@H](CO)NC(=O)[C@H](C)NC(=O)[C@@H](NC(=O)[C@@H](NC(=O)[C@H](C)N)C(C)C)C(C)C)C(=O)N[C@@H](CCCN=C(N)N)C(=O)O` (H-AVVASQLR-OH), for which the Ki entry in experiment [1] and in experiment [2] was “Not Active” throughout.
With `CC(C)[C@@H]1NC(=O)[C@H](CO)NC(=O)[C@H](Cc2c[nH]cn2)NC(=O)[C@H](CCCCN)NC(=O)[C@H](Cc2ccc(O)cc2)NC(=O)[C@H](CCCCN)NC(=O)[C@H](C)NC(=O)[C@@H](N)CSSC[C@@H](C(=O)O)NC(=O)[C@H](C(C)C)NC1=O` (H-CAKYKHSVVC-OH; disulfide 1-10), the Ki result in experiment [1] and in experiment [2] was “Not Active” each time.
With `CC[C@H](C)[C@H](NC(=O)[C@H](CCCNC(=N)N)NC(=O)[C@H](C)NC(=O)[C@H](C)NC(=O)[C@H](CCCNC(=N)N)NC(=O)[C@H](CCC(N)=O)NC(=O)[C@H](CCC(=O)O)NC(=O)[C@H](CSCNC(C)=O)NC(=O)[C@@H](NC(C)=O)[C@@H](C)O)C(=O)N[C@@H](CO)C(=O)N[C@@H](CC(C)C)C(=O)O` (Ac-TC(Acm)EQRAARISL-OH), the Ki entry in experiment [1] and in experiment [2] was “Not Active” throughout.
As for `CC(C)[C@H](NC(=O)[C@H](CO)NC(=O)[C@H](Cc1c[nH]cn1)NC(=O)[C@@H](N)CCCCN)C(=O)N[C@H](C(=O)N[C@@H](CCCCN)C(=O)N[C@@H](CCCCN)C(=O)O)C(C)C` (H-KHSVVKK-OH), the Ki entry in experiment [1] and in experiment [2] was “Not Active” throughout.
Turning to `CSCC[C@H](NC(=O)[C@H](CC(=O)O)NC(=O)[C@H](CCCCN)NC(=O)[C@H](Cc1c[nH]cn1)NC(C)=O)C(=O)N[C@@H](CCC(N)=O)C(=O)N[C@@H](CC(C)C)C(=O)NCC(=O)N[C@@H](CCCN=C(N)N)C(=O)O` (Ac-HKDMQLGR-OH), the Ki result in experiment [3] is on record as “Not Active”.
On to `CC[C@H](C)[C@H](NC(=O)[C@H](CCCN=C(N)N)NC(=O)[C@H](C)NC(=O)[C@@H](N)CSCNC(C)=O)C(=O)N[C@@H](CO)C(=O)N[C@@H](CC(C)C)C(=O)NCC(=O)N1CCC[C@H]1C(=O)N[C@@H](CCCN=C(N)N)C(=O)N[C@@H](CCSC)C(=O)N[C@@H](CSCNC(C)=O)C(=O)N[C@@H](CCCCN)C(=O)O` (H-C(Acm)ARISLGPRMC(Acm)K-OH), for which the Ki result in experiment [1] and in experiment [2] was “Not Active” throughout.
In the case of `CC[C@H](C)[C@H](NC(=O)[C@H](CC(N)=O)NC(=O)[C@H](C)NC(=O)[C@H](CCCN=C(N)N)NC(=O)[C@H](CC(C)C)NC(=O)[C@H](CCC(N)=O)NC(=O)[C@H](CO)NC(=O)[C@H](C)NC(=O)[C@@H](NC(=O)[C@@H](NC(=O)[C@H](CCSC)NC(C)=O)C(C)C)C(C)C)C(=O)N[C@@H](CO)C(=O)N[C@@H](Cc1c[nH]cn1)C(=O)N[C@@H](CCCCN)C(=O)N[C@@H](CC(=O)O)C(=O)N[C@@H](CCSC)C(=O)N[C@@H](CCC(N)=O)C(=O)N[C@@H](CC(C)C)C(=O)NCC(=O)N[C@@H](CCCN=C(N)N)C(=O)O` (Ac-MVVASQLRANISHKDMQLGR-OH), the Ki result in experiment [2] is “Not Active”.
Take `CC[C@H](C)[C@H](N)C(=O)N[C@@H](CO)C(=O)N[C@@H](Cc1c[nH]cn1)C(=O)N[C@@H](CCCCN)C(=O)N[C@@H](CC(=O)O)C(=O)N[C@@H](CCSC)C(=O)N[C@@H](CCC(N)=O)C(=O)N[C@@H](CC(C)C)C(=O)NCC(=O)N[C@@H](CCCN=C(N)N)C(=O)O` [ISHKDMQLGR] (H-ISHKDMQLGR-OH): in experiment [3], the Ki entry is “Not Active”.
